Data: PubChem BioAssay
The source made the active and inactive calls.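 The calls were made as follows, unless noted: active = inhibition above 20% together with a positive visual image hit; inconclusive = visual image hit but inhibition not above 20%; inactive = no visual image hit.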

Assays:
[1] = inhibitors of TNFa-induced NFkB p65 translocation, primary screen, imaging, HUVEC, MLSMR starter and 10KST1 sets (AID 438); conditions: HUVEC TNFa-induced p65 nuclear translocation; cell count: measured here: nuclei count (cytotoxicity indicator), at 2.08 µM; inhibition: at 2 µM, stronger effect = higher value, 0% TNFa-plus-vehicle, 100% no-TNFa wells;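 also: compound added about 3h40 before a 20 min TNFalpha stimulation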;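 as to inhibition: signal is the nuclear over cytoplasmic p65 intensity ratio per well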
[2] = endothelial E-selectin expression blockers – imaging, HUVEC, immunofluorescence, MLSMR starter and 10KST1 sets, primary screen (AID 487;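 active = visually confirmed hit in the image check and inhibition above 20%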;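 as to inhibition: signal is fraction of cell area covered by stained E-selectin grains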;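 as to nuclei count: 100% = median nuclei count of all wells on the same plate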); conditions: HUVEC TNFalpha-induced E-selectin immunofluorescence imaging, at 2 µM; inhibition: stronger effect = higher value; nuclei count: measured here: cell number, toxicity
[3] = Primary imaging screen for DUSP6 inhibitors that restore phospho-Erk in transfected HeLa cells, chemical complementation (AID 609;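 active = compounds giving at least 50% inhibition in the cell-based MKP-3 phosphatase rescue imaging test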;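 as to inhibition: phospho-Erk level distribution per well compared with pooled transfected vehicle control wells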); conditions: HeLa MKP-3 transfected, phospho-Erk imaging KS statistic, at 10 µM, cells stimulated with TPA for 15 min
[4] = target: Dual specificity protein phosphatase 6 (Homo sapiens) (UniProt Q16828); test: as above; conditions: HeLa MKP-3 transfected, phospho-Erk imaging KS statistic; at 10 µM; stronger effect = higher value; cells stimulated with TPA for 15 min
Dual specificity protein phosphatase 6 (Homo sapiens), sequence (Q16828 whole entry, looked up): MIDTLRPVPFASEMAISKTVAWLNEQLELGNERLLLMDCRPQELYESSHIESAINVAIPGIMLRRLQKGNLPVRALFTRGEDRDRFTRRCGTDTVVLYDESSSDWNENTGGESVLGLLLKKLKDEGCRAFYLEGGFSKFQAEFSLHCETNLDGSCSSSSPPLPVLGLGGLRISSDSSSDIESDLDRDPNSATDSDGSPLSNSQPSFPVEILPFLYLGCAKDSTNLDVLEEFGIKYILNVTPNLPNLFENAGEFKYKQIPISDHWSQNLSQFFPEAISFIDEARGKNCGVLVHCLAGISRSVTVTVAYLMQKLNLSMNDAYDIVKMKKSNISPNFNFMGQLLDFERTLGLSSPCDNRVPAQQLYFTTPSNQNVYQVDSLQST

[5] = target: Voltage-gated potassium channel subunit beta-2 (Rattus norvegicus) (UniProt P62483); test: inhibitors of rat Kvbeta2 reductase activity – biochemical, NADPH fluorescence, primary screen (AID 622;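 active = fluorescence slope higher than the sample average by over 3 SD, cut at about -0.22 in these data, passing the limit was not always enough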;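 also: slope of raw intensity against log time taken from 70 to 1610 s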); conditions: recombinant KvBeta, 4-cyanobenzaldehyde reduction, at 10 µM, stronger effect = higher value
Voltage-gated potassium channel subunit beta-2 (Rattus norvegicus), sequence (P62483 whole entry, looked up): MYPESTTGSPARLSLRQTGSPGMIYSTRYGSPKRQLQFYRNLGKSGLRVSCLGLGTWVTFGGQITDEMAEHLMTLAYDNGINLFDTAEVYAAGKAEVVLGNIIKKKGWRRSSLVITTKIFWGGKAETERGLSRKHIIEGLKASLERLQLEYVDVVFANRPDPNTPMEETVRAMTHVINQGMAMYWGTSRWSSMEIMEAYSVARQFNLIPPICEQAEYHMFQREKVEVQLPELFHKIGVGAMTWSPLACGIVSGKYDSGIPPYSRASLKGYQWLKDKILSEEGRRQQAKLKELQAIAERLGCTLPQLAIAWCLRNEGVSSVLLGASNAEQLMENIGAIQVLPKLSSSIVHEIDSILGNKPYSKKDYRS

[6] = target: Voltage-gated potassium channel subunit beta-2 (Rattus norvegicus) (UniProt P62483); test: enhancers of rat Kvbeta2 NADPH turnover – biochemical, NADPH fluorescence, primary screen (AID 623;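 active = NADPH fluorescence slope more negative than the mean of all samples by about 3 SD, 99.7% confidence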;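 also: fluorescence intensity change per second fitted from 20 to 320 s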); conditions: Recombinant KvBeta, NADPH fluorescence decrease slope, 10 min; at 10 µM; stronger effect = lower value
[7] = target: Alpha-2C adrenergic receptor (Homo sapiens) (UniProt P18825); test: compounds altering alpha2C-coupled GIRK flux – cell-based, HEK293 alpha2C/GIRK1/2, thallium flux, primary screen (AID 624;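 active = fluorescence slope after compound addition differing from the mean of all screened samples at 99.7% confidence, in either direction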;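 also: slope of fluorescence ratio to pre-addition baseline per second over 15 to 24 s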); conditions: thallium flux BTC fluorescence, at 10 µM, actives lie on both sides
Alpha-2C adrenergic receptor (Homo sapiens), sequence (P18825 whole entry, looked up): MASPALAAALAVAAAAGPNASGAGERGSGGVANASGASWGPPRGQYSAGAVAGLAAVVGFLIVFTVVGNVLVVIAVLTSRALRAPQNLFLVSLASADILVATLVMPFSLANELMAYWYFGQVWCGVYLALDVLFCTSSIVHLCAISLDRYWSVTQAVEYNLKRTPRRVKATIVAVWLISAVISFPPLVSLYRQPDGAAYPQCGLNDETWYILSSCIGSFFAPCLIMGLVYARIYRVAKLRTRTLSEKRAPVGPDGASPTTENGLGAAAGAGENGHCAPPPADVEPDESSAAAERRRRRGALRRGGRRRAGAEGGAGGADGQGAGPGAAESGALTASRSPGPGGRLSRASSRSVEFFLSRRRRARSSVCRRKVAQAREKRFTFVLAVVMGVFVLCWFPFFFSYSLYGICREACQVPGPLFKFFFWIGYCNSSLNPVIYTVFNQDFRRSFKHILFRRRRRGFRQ

[8] = inhibitors of larval lipid processing in zebrafish, primary screen, whole organism, PED6 fluorescence, gall bladder and intestine (AID 686;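 active = a full or partial loss of lipid-probe fluorescence in the fish gall bladder, intestine or both, judged by eye; inactive = no fluorescence loss, or compound toxic to the fish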;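 also: larvae 5 to 7 days old with five fish per well; signal comes from phospholipase A2 cleavage of quenched PED6 carried via bile; overnight exposure to compound and PED6 before scoring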); conditions: Zebrafish larvae PED6 lipid processing, fluorescence scoring; screened at 20 µM (by protocol)
In short: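 system = live zebrafish larvae aged 5-7 days, whole organism | probe or stimulus = ingested quenched lipid PED6 at 100 nM | doses = 20 µM single dose | timing = overnight exposure | detection = fluorescence microscopy with visual scoring of gall bladder and intestine | read-out = visual per-well fluorescence inhibition score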

[9] = loss of swimming-algae plug formation – whole organism, Chlamydomonas reinhardtii, WT vs cilia-less mutant, absorbance, 96-well, primary screen (AID 463189;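 active = inhibition at or above 50% relative to wild type and mutant plate controls; inactive = inhibition below 50%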;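 also: 0% = wild type cc124 cells in DMSO and 100% = ciliumless bld1 mutant cells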); conditions: Chlamydomonas reinhardtii gravitaxis, OD600 absorbance, 2 days; at 10 µM; stronger effect = higher value
[10] = measured here: cell density z-score
[11] = measured here: nuclear c-Myc green intensity z-score
[12] = measured here: nuclear pErk red intensity z-score, stronger effect = higher value

Structure (SMILES)	cell count [1]	inhibition [1]	inhibition [2]	nuclei count [2]	z-score [3, 10]	z-score [3, 11]	z-score [3, 12]	inhibition [4]	fluorescence slope [5]	NADPH fluorescence slope [6]	slope [7]	outcome [8]	inhibition [9]
CCSc1nnc(N(CCC(=O)O)CCC(=O)O)s1	371	-10.5% (inactive)	-116% (inactive)	155%	0.0345	0.0362	-1.04	7.48% (inactive)	-0.422 (inactive)	-2.2e-05 (inactive)	0.00562 (inactive)	inactive	-5.02% (inactive)
Nc1ccc2c(c1)N1CCN=C1S2	646	-9.1% (inactive)	-53.2% (inactive)	169%	1.6	-0.44	0.246	-0.159% (inactive)	-0.545 (inactive)	-9.2e-05 (inactive)	0.00512 (inactive)	inactive	24% (inactive)
CN=C1c2cc3c(Br)c(OC)ccc3n2CCN1C	550	-16.9% (inactive)	-28.8% (inactive)	142%	0.29	-0.368	0.361	8.31% (inactive)	-0.493 (inactive)	-5.7e-05 (inactive)	0.00409 (inactive)	inactive; toxic	-2.97% (inactive)
CC(C(=O)N1CCCCC1)N1C(=O)c2ccccc2C1=O (stereo not given)	352	-17.2% (inactive)	-54% (inactive)	122%	2.3	-0.711	-0.781	17.5% (inactive)	-0.452 (inactive)	-0.000116 (inactive)	0.00537 (inactive)	inactive	10.7% (inactive)
COc1ccc(Oc2nc3c(c(=O)n(C)c(=O)n3C)n2Cc2cccc(OC)c2)cc1	468	-1.9% (inactive)	-260% (inactive)	162%	1.97	-0.65	-2.21	26% (inactive)	-0.295 (inactive)	-1.2e-05 (inactive)	0.00507 (inactive)	inactive	31.4% (inactive)
Oc1ccc(Br)cc1-c1cc(-c2ccccc2F)[nH]n1	293	13% (inactive)	-88.6% (inactive)	116%	-1.09	2.76	-1.37	-5.26% (inactive)	-0.479 (inactive)	-9.7e-05 (inactive)	0.00987 (inactive)	–	-2.23% (inactive)
c1ccc(Cc2nn[nH]n2)cc1	659	-11% (inactive)	49.2% (inactive)	144%	-1.16	0.713	1.02	-3.95% (inactive)	-0.426 (inactive)	-5.4e-05 (inactive)	0.00705 (inactive)	inactive	-10.1% (inactive)
COc1ccccc1-c1nn2c(-c3ccc(C(C)(C)C)cc3)nnc2s1	509	-5.2% (inactive)	-76.5% (inactive)	110%	-0.995	-1.37	-0.665	-7.86% (inactive)	-0.42 (inactive)	-3.3e-05 (inactive)	0.0128 (inactive)	inactive	19.8% (inactive)
CCOC(=O)CCCCC(=O)NC(CO)C(=O)NC (stereo not given)	573	-3.8% (inactive)	-97.8% (inactive)	204%	-1.05	1.41	-0.705	22.1% (inactive)	-0.374 (inactive)	-2.1e-05 (inactive)	0.00506 (inactive)	inactive	-2.9% (inactive)
COc1cccc(-c2nn3c(-c4ccco4)nnc3s2)c1	611	-8.6% (inactive)	16.8% (inactive)	155%	0.808	-0.226	-0.00224	2.92% (inactive)	-0.406 (inactive)	-0.000142 (inactive)	0.00559 (inactive)	inactive	-2.32% (inactive)
CCc1cc2c(=O)c(-c3cscn3)coc2c(CN(C)C)c1O	517	-8.2% (inactive)	-53.3% (inactive)	86.5%	0.222	-0.434	0.878	1.9e-07% (inactive)	-0.0873 (inactive)	-2.5e-06 (inactive)	0.00409 (inactive)	inactive	15.7% (inactive)
COc1ccccc1-n1c(=O)c2c3c(sc2n2c(SC)nnc12)CCC3	612	-29% (inactive)	-100% (inactive)	169%	-1.08	-0.0482	1.7	-0.608% (inactive)	-0.367 (inactive)	-5.4e-05 (inactive)	0.00462 (inactive)	inactive	16.5% (inactive)
C=CCOc1nc2c(c(=O)n(Cc3ccc(Cl)c(Cl)c3)c(=O)n2C)n1C	654	0.8% (inactive)	-39.8% (inactive)	140%	1.05	1.15	-1.45	-2.91% (inactive)	-0.492 (inactive)	-0.000116 (inactive)	0.00594 (inactive)	inactive	-5.33% (inactive)
CC(=O)Oc1ccccc1C1OC(=O)c2ccccc2N1C(C)=O (stereo not given)	435	-26.4% (inactive)	-136% (inactive)	171%	-0.279	-1.25	-0.306	17.7% (inactive)	-0.274 (inactive)	9.9e-06 (inactive)	0.00513 (inactive)	inactive	23.1% (inactive)
Cc1ccc2c(c1)C(CCN)C(=O)N2Cc1ccccc1 (stereo not given)	622	-12.2% (inactive)	-11.3% (inactive)	154%	0.106	0.432	0.437	-15% (inactive)	-0.424 (inactive)	-3.4e-05 (inactive)	0.00511 (inactive)	inactive	9.26% (inactive)
Cc1cc(COc2ccccc2OCCN2CCN(C)CC2)no1	551	-2.5% (inactive)	-128% (inactive)	134%	0.378	-1.63	0.134	5.95% (inactive)	-0.514 (inactive)	-6.1e-05 (inactive)	0.0049 (inactive)	inactive	9.35% (inactive)
NC(=O)CSc1nc(N)c2c3c(sc2n1)CCCCC3	620	-15.9% (inactive)	47.7% (inactive)	164%	-1.12	-0.0373	0.273	-2.29% (inactive)	-0.362 (inactive)	-6.1e-05 (inactive)	0.0046 (inactive)	inactive	10.9% (inactive)
Cn1c(=O)c2c(nc(N3CCN(Cc4ccccc4)CC3)n2CC(=O)c2ccccc2)n(C)c1=O	669	0.5% (inactive)	-198% (inactive)	155%	0.319	-0.211	0.974	7.73% (inactive)	-0.533 (inactive)	-0.000101 (inactive)	0.00454 (inactive)	inactive	-14.6% (inactive)
CC(C)C1Cc2c(sc3c2c(=O)n(Cc2ccccc2)c2nncn32)CO1 (stereo not given)	557	-4.6% (inactive)	-2.8% (inactive)	115%	1.56	0.421	-0.614	9.61% (inactive)	-0.481 (inactive)	-0.000346 (inactive)	0.00509 (inactive)	inactive	8.24% (inactive)
CC/C(=N\O)c1ccc(OC)c(OC)c1	328	-13.3% (inactive)	-106% (inactive)	159%	-0.778	-1.02	1.01	1.75% (inactive)	-0.423 (inactive)	-0.000183 (inactive)	0.00545 (inactive)	inactive	13.3% (inactive)
COc1cccc(C2=CC(c3ccccc3)n3nnnc3N2)c1 (stereo not given)	586	22.3% (inactive)	-12.1% (inactive)	120%	0.0896	0.142	-0.691	-7.01% (inactive)	-0.275 (inactive)	1.9e-05 (inactive)	0.00526 (inactive)	inactive	22.4% (inactive)
C=CCc1c(C)nc(SCCC)[nH]c1=O	540	-10.1% (inactive)	-102% (inactive)	135%	0.611	-0.0505	-0.577	7.93% (inactive)	-0.486 (inactive)	-1.9e-05 (inactive)	0.0077 (inactive)	inactive	18.7% (inactive)
CCOC(=O)NC(O)C(=O)c1cccs1 (stereo not given)	507	-20.3% (inactive)	-205% (inactive)	153%	1.4	-0.239	-0.163	22.3% (inactive)	-0.5 (inactive)	-0.000158 (inactive)	0.00426 (inactive)	inactive	16.4% (inactive)
O=C1CCc2nc3ccccc3c(=O)n2N1	452	-12.6% (inactive)	21.9% (inactive)	104%	-0.985	0.704	-0.802	11.9% (inactive)	-0.488 (inactive)	-4.1e-05 (inactive)	0.00483 (inactive)	inactive	23.6% (inactive)
Cc1ccc(C(=O)CSC2=C(C#N)C(c3ccco3)C3=C(CCCC3=O)N2)cc1 (stereo not given)	333	-7.4% (inactive)	-98.2% (inactive)	165%	1.35	-1.13	0.366	1.42% (inactive)	-0.449 (inactive)	-0.000148 (inactive)	0.00654 (inactive)	inactive	8.93% (inactive)
O=C1C=C(O)CC(c2cccs2)C1 (stereo not given)	590	1.5% (inactive)	-11.9% (inactive)	126%	-0.072	-0.344	-0.148	-1.12% (inactive)	-0.536 (inactive)	-5.7e-05 (inactive)	0.00523 (inactive)	inactive	-9.61% (inactive)
Nc1c(Br)cc2oc(-c3ccccc3)nc2c1Br	539	-3.4% (inactive)	-23.5% (inactive)	119%	-0.358	-0.383	-0.387	6.51% (inactive)	-0.482 (inactive)	-6.5e-05 (inactive)	0.00567 (inactive)	inactive	-9.35% (inactive)
